Data as given in ChEMBL document CHEMBL3994573, “Cytotoxic Lanostanoids from Poria cocos” (J Nat Prod, 2016).

Experiments:
Assay type in all cases: functional, cell-based
[1] = tested on: CCRF-CEM; test: Antiproliferative activity against human CCRF-CEM cells after 72 hrs by MTT assay
Outline: (§1)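 Leukemia cells (ATCC) grown in RPMI-1640 with 10% FCS, 2 mM glutamine, penicillin/streptomycin at 37 °C, 5% CO2. Seeded at 4 × 10^4 per well. Exposed 72 h to 1.25, 2.5, 5, 10 and 20 μg/mL (DMSO under 0.02%). MTT formazan dissolved in DMSO, read as OD570 − OD620. IC50 = concentration giving half the control absorbance. n = 4 wells per experiment, four separate experiments, ± SD.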

[2] = tested on: MOLT-4; test: Antiproliferative activity against human MOLT4 cells after 72 hrs by MTT assay; conditions: MOLT-4, 72 h; outline: as §1
[3] = tested on: HL-60; test: Antiproliferative activity against human HL60 cells after 72 hrs by MTT assay; conditions: HL-60, 72 h; outline: as §1
[4] = tested on: K562; test: Antiproliferative activity against human K562 cells after 72 hrs by MTT assay; conditions: K562, 72 h; outline: as §1

IC50 [1]	IC50 [2]	IC50 [3]	IC50 [4]	Structure (SMILES)
> 40 µM	> 40 µM	> 40 µM	> 40 µM	C=C(CC[C@@H](C(=O)O)[C@H]1[C@H](O)C[C@@]2(C)C3=CCC4[C@](C)(CC[C@H](O)[C@]4(C)CO)C3=CC[C@]12C)C(C)C (stereo partly specified)
> 40 µM	> 40 µM	> 40 µM	> 40 µM	C=C(C)C(=O)CC[C@@H](C(=O)O)[C@H]1[C@H](O)C[C@@]2(C)C3=C(CC[C@]12C)[C@@]1(C)CC[C@H](O)C(C)(C)[C@@H]1CC3
> 40 µM	> 40 µM	> 40 µM	> 40 µM	CC(C)=CCC[C@@H](C(=O)O)[C@H]1[C@H](O)C[C@@]2(C)C3=C(CC[C@]12C)[C@@]1(C)CC[C@H](O)C(C)(C)[C@@H]1CC3
> 40 µM	> 40 µM	> 40 µM	> 40 µM	C=C(CC[C@@H](C(=O)O)[C@H]1[C@H](O)C[C@@]2(C)C3=C(CC[C@]12C)[C@@]1(C)CC[C@@H](O)C(C)(C)[C@@H]1CC3=O)C(C)C
> 40 µM	> 40 µM	> 40 µM	> 40 µM	CC(C)C(=O)CC[C@@H](C(=O)O)[C@H]1[C@H](O)C[C@@]2(C)C3=CC[C@H]4C(C)(C)[C@@H](O)CC[C@]4(C)C3=CC[C@]12C
> 40 µM	> 40 µM	> 40 µM	> 40 µM	C=C(CC[C@@H](C(=O)O)[C@H]1[C@H](O)C[C@@]2(C)C3=CC=C4C(C)(C)C(=O)CC[C@]4(C)C3=CC[C@]12C)C(C)C
> 40 µM	> 40 µM	> 40 µM	> 40 µM	CC(C)C(=O)CC[C@@H](C(=O)O)[C@H]1[C@H](O)C[C@@]2(C)C3=CC[C@H]4C(C)(C)[C@H](O)CC[C@]4(C)C3=CC[C@]12C
> 40 µM	> 40 µM	> 40 µM	> 40 µM	C=C(CC[C@@H](C(=O)O)[C@H]1[C@H](O)C[C@@]2(C)C3=C(CC[C@]12C)[C@@]1(C)CC[C@H](O)C(C)(C)[C@@H]1CC3=O)C(C)C
0.01 µM	0.01 µM	0.01 µM	0.5 µM	COc1cccc2c1C(=O)c1c(O)c3c(c(O)c1C2=O)C[C@@](O)(C(=O)CO)C[C@@H]3O[C@H]1C[C@H](N)[C@H](O)[C@H](C)O1 [DOXORUBICIN]
> 40 µM	> 40 µM	> 40 µM	> 40 µM	C=C(CC[C@@H](C(=O)O)[C@H]1[C@H](O)C[C@@]2(C)C3=CC[C@@H](C(=C)C)[C@](C)(CCC(=O)O)C3=CC[C@]12C)C(C)C [PORICOIC ACID A]

Structure (SMILES)	IC50 [1]	IC50 [2]	IC50 [3]	IC50 [4]
C=C(CC[C@@H](C(=O)O)[C@H]1[C@H](O)C[C@@]2(C)[C@]34C=C[C@@]5(OO3)C(C)(C)[C@@H](O)CC[C@]5(C)C4=CC[C@]12C)C(C)C	> 40 µM	> 40 µM	> 40 µM	> 40 µM
C=C(CC[C@@H](C(=O)O)[C@H]1[C@H](O)C[C@@]2(C)[C@]34C=C[C@@]5(OO3)C(C)(C)[C@@H](OC(=O)CO)CC[C@]5(C)C4=CC[C@]12C)C(C)C	> 40 µM	> 40 µM	> 40 µM	> 40 µM
CC(C)=CCC[C@@H](C(=O)O)[C@H]1[C@H](O)C[C@@]2(C)C3=CC[C@H]4C(C)(C)[C@@H](O)CC[C@]4(C)C3=CC[C@]12C	> 40 µM	> 40 µM	> 40 µM	> 40 µM
C=C(CC[C@@H](C(=O)O)[C@H]1[C@H](O)C[C@@]2(C)C3=CC[C@H]4C(C)(C)[C@@H](OC(C)=O)CC[C@]4(C)C3=CC[C@]12C)C(C)C	2.7 µM	13.8 µM	7.3 µM	18.6 µM
C=C(CC[C@@H](C(=O)O)[C@H]1[C@H](O)C[C@@]2(C)C3=CC[C@H]4C(C)(C)[C@H](O)CC[C@]4(C)C3=CC[C@]12C)C(C)C	> 40 µM	> 40 µM	> 40 µM	> 40 µM
C=C(CC[C@@H](C(=O)O)[C@H]1CC[C@@]2(C)C3=CC[C@H]4C(C)(C)[C@@H](O)CC[C@]4(C)C3=CC[C@]12C)C(C)C [DEHYDROEBURICOIC ACID]	6.3 µM	14.3 µM	6 µM	25.6 µM
CC(C)=CCC[C@@H](C(=O)O)[C@H]1CC[C@@]2(C)C3=CC[C@H]4C(C)(C)[C@@H](O)CC[C@]4(C)C3=CC[C@]12C [DEHYDROTRAMETENOLIC ACID]	13.1 µM	16.2 µM	20 µM	14.8 µM
C=C(CC[C@@H](C(=O)O)[C@H]1[C@H](O)C[C@@]2(C)C3=CC[C@H]4C(C)(C)[C@@H](O)CC[C@]4(C)C3=CC[C@]12C)C(C)C [DEHYDROTUMULOSIC ACID]	> 40 µM	> 40 µM	> 40 µM	> 40 µM
C=C(CC[C@@H](C(=O)O)[C@H]1[C@H](O)C[C@@]2(C)C3=CC[C@H]4C(C)(C)C(=O)CC[C@]4(C)C3=CC[C@]12C)C(C)C [POLYPORENIC ACID B]	25.5 µM	27.6 µM	31.8 µM	26.3 µM
